Screening results: PubChem, several laboratories
Hits are enriched below; roughly 1.4% of the tested compounds scored in any of these assays.
Myeloid diff MLP: myeloid differentiation induction; ER-HoxA9 myeloid progenitors, lysozyme-GFP differentiation, flow cytometry; calls only at 10 µM; 360,000 compounds, 1% hits; AID 624256;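 active = normalized GFP-positive differentiation at or above the plate's own cutoff, the solvent-only control mean plus 3 SD; inconclusive = no clear call, values can overlap the other calls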;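 note: cells exposed to compound for four days before flow analysis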
Vif inh: HIV Vif inhibition; HEK293T cells, Vif self-association by quenched fluorescence, imaging, 24 h; inhibition, % at 7.49 µM; 340,000 compounds, 0.35% hits; in the data active = inhibition above about 50%, passing the limit was not always enough; inconclusive = no clear call, values can overlap the other calls; inactive = below about 31%
T cell modulator: modulates CD8 T cell binding to vesicles | 2C CD8+ T cell-vesicle binding, flow cytometry; active compounds read low | response (vesicle binding), % at 7 µM | 330,000 compounds, 0.068% hits | AID 2052;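 active = response, share of CD8 T cells binding vesicles, and their 90th percentile fluorescence all below set limits, cut at about 80% in these data, passing the limit was not always enough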;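 note: values below 100% mean blocked vesicle binding to the CD8+ T cells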
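Also added: QL9-peptide-loaded Drosophila micro-vesicles bearing Ld, ICAM-1 and B7-1; Test system: purified 2C TCR transgenic mouse naive CD8+ T cells; Measured by: cytometric PE anti-B7-1 and Alexa647 anti-CD8 signals after 1% paraformaldehyde fixation; Timing: binding step 1.5 h, 37 °C, antibody labelling 20 min, ice.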
CASP6 VEID inh: blocks human caspase-6 cleavage activity | purified caspase-6, Z-VEID-R110 cleavage fluorescence | inhibition, % at 12.5 µM | 350,000 compounds, 0.53% hits | AID 686996;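 active = mean inhibition across replicates at least about 35%, with every replicate also reaching that limit, limit read from the data; inconclusive = only one of the two criteria met; inactive = neither criterion met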;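 note: 0% = median of neutral control wells and 100% = no fluorescence left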
Target sequence (P55212 24-179 limits assumed): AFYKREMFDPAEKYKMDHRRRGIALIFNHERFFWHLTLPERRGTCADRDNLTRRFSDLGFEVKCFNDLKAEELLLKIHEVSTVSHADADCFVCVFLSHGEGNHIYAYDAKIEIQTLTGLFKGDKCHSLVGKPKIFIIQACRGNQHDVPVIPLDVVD
Target sequence (P55212 194-293 limits assumed): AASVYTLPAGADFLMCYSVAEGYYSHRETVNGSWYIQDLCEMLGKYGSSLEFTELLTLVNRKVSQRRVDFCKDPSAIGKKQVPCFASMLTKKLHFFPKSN
Active calls of the source: *; i = inactive; ? = inconclusive; · = no result shown; + = active, no number.

SMILES	Myeloid diff MLP	Vif inh	T cell modulator	CASP6 VEID inh
CC1=C(C)CC(C(=O)NC2CCCC2)C(C(=O)O)C1 (configuration not stated)	i	1	·	-1
CCCCCCc1cc2cc(-c3nnc(-c4ccccc4O)o3)c(=O)oc2cc1O	+	1	370	·
CCOC(=O)COc1ccc(Br)cc1/C=C/c1[nH]c(=O)[nH]c(=O)c1[N+](=O)[O-]	i	-4	200	40*
Nc1ccc2cc3ccccc3cc2c1	+	i	·	4
O=C1/C(=C\c2cc(Cl)c(O)c(Cl)c2)SC(=S)N1Cc1ccccc1	+	i	450	-1
O=C(Nc1ccc2c(c1)[C@H]1C[C@H](CC(=O)N3CCc4ccccc4C3)O[C@@H](CO)[C@H]1O2)NC1CCCC1	·	·	·	2
Cc1c(NS(=O)(=O)c2cc(C(=O)NCCN(C)C)ccc2Cl)c(=O)n(-c2ccccc2)n1C	i	·	291	42*
CC(Oc1ccc2ccccc2c1)C(=O)N/N=C/c1cccnc1 (configuration not stated)	i	16	187	·
CN1CCN(c2cc(CNC[C@H]3O[C@@H](n4cnc5c(=O)[nH]c(N)nc54)[C@H](O)[C@@H]3O)ccc2F)CC1	i	·	·	54*
CCCNC(=O)N[C@H]1CC[C@@H](CC(=O)NC2CCCCC2)O[C@H]1CO	·	·	·	-2
O=C(C[C@H]1C[C@@H]2c3cc(NC(=O)Nc4ccccc4)ccc3O[C@@H]2[C@H](CO)O1)NCC1CC1	·	·	·	-6
CCN1CCN(c2ncnc3c2cnn3-c2ccccc2)CC1	i	1	640	-6
O=c1[nH]c(Nc2ccccn2)cc2ccccc12	i	-3	358	90*
C[C@H]1CN([C@@H](C)CO)S(=O)(=O)c2ccc(-c3cccnc3)cc2O[C@H]1CN(C)C(=O)C1CCC1	·	·	·	2
O=C(CCN1C(=O)/C(=C/c2ccco2)SC1=S)Nc1ccc(O)cc1C(=O)O	i	0	144	70*
Cc1noc(C)c1NC(=O)N(C)C[C@H]1OCCCC[C@H](C)Oc2ccc(NC(=O)NC(C)C)cc2C(=O)N([C@@H](C)CO)C[C@@H]1C	·	·	·	-1
C[C@@H]1CN([C@H](C)CO)C(=O)c2cc(-c3ccc(C#N)cc3)cnc2O[C@H]1CN(C)C(=O)Nc1ccc(C(F)(F)F)cc1	·	·	·	2
CCCC(=O)Nc1ccc2c(c1)C(=O)N(C)[C@@H]1CC[C@H](CC(=O)NCCc3ccncc3)O[C@@H]1CO2	·	·	·	2
Cc1coc(NC(=O)CSc2nc(-c3ccc(Cl)cc3)cc(C(F)(F)F)c2C#N)n1	+	-3	496	·
CCNC(=O)[C@H]1[C@H](CO)[C@H]2Cn3c(ccc(C4=CCCC4)c3=O)[C@@H]1N2C(=O)CC	·	·	·	-3
O=C(O)c1nn(-c2ccccc2)c(-c2ccccc2)c1C(=O)c1ccccc1	i	-6	204	·
CCN1CCN(S(=O)(=O)c2ccc(Cl)c(C(=O)N(CCc3ccccc3)Cc3ccccc3)c2)CC1	+	5	·	-1
COC(=O)C1=NNC(C(=O)c2ccco2)C1c1ccc(OC)cc1 (configuration not stated)	i	52*	742	-1
COc1ccc(S(=O)(=O)N(C)C[C@@H]2OCCCC[C@H](C)Oc3ccc(NC(=O)Nc4c(C)noc4C)cc3C(=O)N([C@@H](C)CO)C[C@H]2C)cc1	·	·	·	0
CO[C@@H]1CN(C)C(=O)c2cc(NS(=O)(=O)c3ccc(C)cc3)ccc2OC[C@H](C)N(C)C[C@H]1C	·	·	·	-2
SMILES	Myeloid diff MLP	Vif inh	T cell modulator	CASP6 VEID inh
CC(C)CC#Cc1cnc2c(c1)C(=O)N([C@@H](C)CO)C[C@@H](C)[C@H](CN(C)C(=O)NC1CCCC1)O2	·	·	·	19
c1coc(-c2nc3ccccc3nc2-c2ccco2)c1	i	·	288	69*
COc1cccc(C#Cc2ccc([C@H]3[C@@H](CO)N4C(=O)CN(C(=O)c5ccncc5)C[C@H]34)cc2)c1	·	·	·	-2
ClCCn1cnc2c(SCc3ccccc3)ncnc21	i	2	·	-2
CCN1C(=O)/C(=C/c2cccs2)S/C1=N\S(=O)(=O)c1ccc(C)cc1	i	0	144	1
CCCN(C)C[C@H]1Oc2cc(C#C[C@@H](C)O)ccc2S(=O)(=O)N([C@H](C)CO)C[C@H]1C	·	·	·	2
C/C=C(\C)C(=O)OC1CC(C)(C)C[C@H]2C3=CC[C@@H]4[C@@]5(C)CCC(O[C@@H]6O[C@@H](C(=O)O)[C@@H](O)C(O[C@@H]7OC[C@H](O)[C@@H](O)[C@@H]7O[C@@H]7OC(CO)C(O)[C@@H](O)[C@@H]7O)C6O[C@@H]6OC(CO)C(O)C(O)C6O)[C@@](C)(CO)[C@@H]5CC[C@]4(C)[C@]3(C)CC(O)[C@@]12CO (some centres not stated)	i	1	222	58*
N#Cc1cccc(NC(=O)CSc2ccccc2)c1	i	1	393	3
Cc1nnc(SCCn2c(N3CCC(Cc4ccccc4)CC3)nc3c2c(=O)[nH]c(=O)n3C)s1	·	·	619	·
CCC1=NN(C(=O)c2ccccc2O)C(O)(c2ccccc2)C1 (configuration not stated)	i	-8	400	72*
N#Cc1cc2nc(O)c(O)nc2cc1[N+](=O)[O-]	i	51*	748	8
Cc1cc(C)c(C#N)c(SCCS(=O)(=O)c2ccc(C(C)(C)C)cc2)n1	+	·	174	·
O=C(N[C@H]1CC[C@H](CC(=O)N2CCOCC2)O[C@@H]1CO)c1ccc2c(c1)OCO2	·	·	·	0
COc1ccc(C(=O)Nc2ccccc2C(=O)N/N=C/c2ccccn2)cc1OC	+	-1	507	7
CC(C)=NNc1cc([N+](=O)[O-])cc2c1C(=O)N(C)S2=O (configuration not stated)	i	6	360	40*
O=C(O)c1cccc(-c2ccc(/C=N/Nc3ccc([N+](=O)[O-])cc3)o2)c1	i	-3	129	10
COc1ccc(OC)c(NC(=O)CSc2sc3c(O)cc(=O)[nH]c3c2C#N)c1	i	13	215	43*
O=C(Nc1nc(-c2ccco2)c(-c2ccco2)s1)c1c(F)cccc1Cl	i	28	222	75*
CCC[C@@H]1C[C@@]1(CCC)[C@@H](NP(=O)(c1ccccc1)c1ccccc1)c1ccc(C(=O)OC)cc1	·	·	471	0
CCS(=O)(=O)NCC[C@H]1CC[C@H](NC(=O)Cc2ccccn2)[C@@H](CO)O1	·	·	·	2
CCOc1cccc(C2C(C(=O)c3ccco3)=C(O)C(=O)N2c2nnc(C)s2)c1 (configuration not stated)	i	?	i	3
CC(=O)c1cccc(OCC(=O)N2CCN(c3ccc(C(F)(F)F)cn3)CC2)c1	i	1	888	-3
C=CCN1C(=O)/C(=C/c2cccs2)S/C1=N\S(=O)(=O)c1ccc(F)cc1	+	3	87	0
COc1ccccc1C#Cc1ccc([C@@H]2[C@@H](CO)N3CCCCN(C(=O)C4CC4)C[C@@H]23)cc1	·	·	·	1
CC1CCCC(NC(=O)COC(=O)c2ccccc2[N+](=O)[O-])C1C (configuration not stated)	i	-5	174	0
O=C(CSc1nc2ccccc2s1)N1c2ccccc2Sc2ccc(Cl)cc21	i	-5	102	·
O=C1CCC(=O)c2ccc3c4c(ccc1c24)CC3	i	1	·	92*
Cc1ccc(S(=O)(=O)N(C)C[C@@H]2OCCCC[C@@H](C)Oc3ccc(NS(C)(=O)=O)cc3C(=O)N([C@H](C)CO)C[C@H]2C)cc1	·	·	·	2
CCS(=O)(=O)c1nc(S(=O)(=O)c2ccc(C)cc2)c(N2CC(C)OC(C)C2)s1 (configuration not stated)	+	1	339	·
